rCAG binder: r(CAG) repeat RNA binding | AID 651821 | 1.3% of 370,000 active | TO-PRO-1 dye displacement fluorescence | inhibition, % at 3 µM;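 active = inhibition above the plate cutoff, the mean of all test compounds on that plate plus 3 SD, cut at about 35% in these data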;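 note: 0% = DMSO alone and 100% = 100 µM mitoxantrone as full dye displacement; higher means more dye released from RNA so lower well fluorescence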
HTRA1 inh: blocks human HTRA1 serine peptidase | recombinant HTRA1, FP-rhodamine activity-based probe, fluorescence polarization | 0.5% of 340,000 active | inhibition, % at 5.96 µM | Q92743; in the data active = inhibition above about 36%;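 note: 0% = enzyme with DMSO and 100% = wells lacking enzyme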
TCR-CD3 inh: inhibitors of human TCR-CD3 interaction. 0.37% of 360,000 active. inhibition, % at 9.4 µM. TAMRA-labeled TCR probe fluorescence, biochemical. AID 651800;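 note: recombinant mutant TCR 2C K166C tagged with TAMRA read by polarization; 0% = receptor in buffer alone and 100% = receptor with positive control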
SIAE primary: inhibitors of human sialic acid acetylesterase SIAE; 0.69% of 370,000 active; Q9HAT2; AID 1053197; SIAE FP-Rh probe binding, fluorescence polarization; inhibition, % at 9.66 µM;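 active = inhibition above a cutoff: mean of compounds within the control limits plus 3 SD of those, cut at about 17% in these data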;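 note: 0% = plate median of compound wells and 100% = probe without SIAE protein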
mABHD4 FP: ABHD4 (mouse) inhibition, primary FP screen | Q8VD66 | purified mABHD4, FP-Rh probe fluorescence polarization | inhibition, % at 8.92 µM | 0.54% of 370,000 active | AID 720543;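 active = inhibition exceeding the mean over every tested compound plus 3 SD, cut at about 30% in these data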;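 note: 0% = plate median of compound wells and 100% = S159A mutant with DMSO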
Target sequence (Q8VD66 whole entry, looked up): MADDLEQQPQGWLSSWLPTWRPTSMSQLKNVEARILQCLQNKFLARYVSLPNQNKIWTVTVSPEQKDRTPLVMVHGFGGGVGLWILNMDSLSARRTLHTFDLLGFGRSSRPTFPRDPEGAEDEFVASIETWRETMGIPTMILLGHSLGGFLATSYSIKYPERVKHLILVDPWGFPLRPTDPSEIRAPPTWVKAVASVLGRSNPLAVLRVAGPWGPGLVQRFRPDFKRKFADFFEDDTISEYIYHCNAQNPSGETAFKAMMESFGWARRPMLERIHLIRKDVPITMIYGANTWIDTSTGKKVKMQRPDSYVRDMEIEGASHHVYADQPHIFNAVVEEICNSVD
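Assay system: Wild-type mouse ABHD4 protein | Medium: HEPES pH 7.0 buffer, 150 mM NaCl, 0.01% Pluronic F-127 | Incubation: Enzyme–compound pre-incubation 45 min, then probe 60 min, both 25 °C | Technique: Fluorescence polarization with parallel and perpendicular emission, 525/598 nm | Evaluation: % inhibition of FP-Rh probe binding versus controls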
HTRA1 conf: confirmation of human HTRA1 inhibitors; shares compounds with HTRA1 inh; recombinant HTRA1, FP-rhodamine activity-based probe, fluorescence polarization; inhibition, % at 5.96 µM; 66% of 1,600 active; AID 540248;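 active = mean inhibition over three repeats above a set limit taken from the earlier primary screen, cut at about 37% in these data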;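 note: 0% = HTRA1 with DMSO and 100% = wells lacking HTRA1; inhibitors block probe binding so polarization drops and inhibition rises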
BSA probe FL: BSA probe counter-screen for TCR-CD3 inhibitors. shares compounds with TCR-CD3 inh. TAMRA-labeled BSA probe fluorescence counterscreen. inhibition, % at 9.4 µM. 10% of 1,200 active. AID 652035; in the data active = inhibition above about 23%;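 note: 0% = buffer low control and 100% = reference high control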
TCR-CD3 conf: TCR-CD3 interaction inhibition, confirmation; shares compounds with TCR-CD3 inh; TAMRA-labeled TCR probe fluorescence binding assay; inhibition, % at 9.4 µM; 48% of 1,200 active
* marks the source's active call; other numbers are inactive results; . = no result shown. A selection: hits, their analogues and other compounds. The true share with any hit is near 2.5%. Cut-off read from the data, not from the text of the source, unless noted: active = inhibition above about 19%; inactive = the rest.

SMILES | rCAG binder | HTRA1 inh | TCR-CD3 inh | SIAE primary | mABHD4 FP | HTRA1 conf | others
CC1CCCCC1NC(=O)COC(=O)c1c2c(nc3ccccc13)/C(=C\c1ccco1)CC2 (stereo unspecified) | 54* | 57* | 6 | 12 | 33* | 4
COc1cccc2c1C(=O)c1c(O)c3c(c(O)c1C2=O)C[C@@](O)(C(=O)CO)C[C@@H]3O[C@H]1C[C@H](N)[C@H](O)[C@H](C)O1 | 10 | 63* | 137* | 39* | 52* | 67* | BSA probe FL=157*;TCR-CD3 conf=127*
CC(=O)NC(c1cccc([N+](=O)[O-])c1)c1ccc2cccnc2c1O (stereo unspecified) | 2 | 37* | -7 | 13 | 14 | 63*
Cc1cc(C)c2c(c1)NC(C(=O)O)C1CC=CC21 (stereo unspecified) | 58* | 74* | 29* | 20* | 56* | 70*
C/C(=N/NC(=O)c1cc2ccccc2cc1O)C1C(=O)c2ccccc2C1=O | 100* | 74* | 45* | 21* | 49* | 53* | BSA probe FL=1;TCR-CD3 conf=68*
Cc1nc2c(cnn2-c2ccccc2Cl)c(=O)n1-c1ccc(N2CCC(C)CC2)cc1 | 5 | 0 | -7 | 8 | -4 | .
Cc1ccc(C(c2cc(Cl)c3cccnc3c2O)N2CCN(C)CC2)cc1 (stereo unspecified) | . | 57* | . | . | . | 70*
O=C(N/N=C/c1c(Cl)nc2ccccn2c1=O)c1cccnc1 | -1 | 7 | 29* | -2 | 13 | . | BSA probe FL=-6;TCR-CD3 conf=6
Cc1cccc(NC2SC(=O)N(c3ccccc3)C2=O)c1 (stereo unspecified) | -2 | 3 | -4 | -1 | 3 | .
FC(F)(F)c1cnc(NNC(=S)Nc2ccccc2)c(Cl)c1 | 6 | 47* | -3 | 7 | 11 | 30
Cc1ccc(C(=O)CNc2cc(C)ccc2C)cc1 | 0 | 1 | 4 | 5 | 2 | .
S=C(N=Nc1ccccc1)NNc1ccccc1 | 4 | 43* | 3 | 3 | 22 | 43*
O=C(COC(=O)c1cc([N+](=O)[O-])ccc1N1CCOCC1)NC1CCCCC1 | -1 | -2 | 9 | -8 | 4 | .
CCC1=NN(C(=O)c2ccc(Cl)cc2)C(O)(c2ccc(C)cc2)C1 (stereo unspecified) | 1 | 10 | 12 | 3 | -2 | .
CCOC(=O)CNS(=O)(=O)c1cc(-c2nn(C)c(=O)c3ccccc23)ccc1C | -1 | -4 | 2 | -7 | 5 | .
COc1cc(NC(=O)CSc2nnc(-c3cc(C)on3)o2)cc(OC)c1 | 2 | 0 | -2 | -6 | -2 | .
Oc1c(C(c2ccc(Cl)cc2)N2CCCC2)cc(Cl)c2cccnc12 (stereo unspecified) | 5 | 41* | 3 | 9 | 10 | 60*
O=C(C[C@@H]1C/C=C\C[C@H](NC(=O)OCC2c3ccccc3-c3ccccc32)C(=O)OC[C@@H]2CCCN2C1=O)N[C@@H](CO)Cc1ccccc1 | -2 | -10 | 1 | 6 | 1 | .
CN1C(=O)CC(Nc2cccc3cccc(N)c23)C1=O (stereo unspecified) | . | 39* | . | . | . | 7
Cc1cccc(N2CCN(c3ccc(NC(=O)/C=C(/C(=O)O)c4ccccc4)cc3)CC2)c1 | 8 | 49* | 5 | 8 | 24 | 41*
Cc1cc(C)cc(C(=O)Nc2ccc(N3CCCC3)cc2)c1 | 3 | 39* | 2 | 1 | 11 | 11
COc1ccc(CC(N)c2csc(NC(=O)Nc3ccc(OC)cc3)n2)cc1 (stereo unspecified) | 34 | . | -11 | 9 | 5 | .
O=C1c2ccccc2C(=O)N1CCN1CCc2ccccc21 | 1 | 4 | 7 | 1 | 3 | .
COc1ccc(CNC(=O)Nc2cccc(Cl)c2)cc1 | . | -17 | . | . | . | .
CCN1CCN(CCNC(=O)c2ccc3c(c2)N(Cc2ccc(F)cc2)C(=O)c2ccccc2S3=O)CC1 (stereo unspecified) | -4 | -4 | -3 | -8 | -4 | .
SMILES | rCAG binder | HTRA1 inh | TCR-CD3 inh | SIAE primary | mABHD4 FP | HTRA1 conf | others
Nc1ccc(Nc2ccccc2N)cc1 | 23 | 64* | 1 | 9 | 24 | 83*
COc1cc(O)c2c(=O)c3c(O)ccc(O)c3oc2c1 | 29 | 55* | 6 | 4 | 28 | 0
COc1ccccc1-n1c(SCC(=O)NC(C)(C)C)nc(O)cc1=O | 11 | 0 | -3 | 1 | 4 | .
Cc1ccc(SCC2(O)CCN(C(=O)c3ccc(Cl)cc3)CC2)cc1 | -6 | -15 | 2 | -7 | 0 | .
O=C(NN=Cc1cc(Cl)ccc1[N+](=O)[O-])c1cccc2ccccc12 | 11 | -2 | 4 | 2 | -4 | .
CCOc1cc(C(=S)N2CCOCC2)ccc1OC(=O)/C=C/c1ccc(OC)c(OC)c1 | -3 | 1 | 0 | 1 | -2 | .
Cc1ccc(C(=O)/C=C/NNC(=O)c2ccccc2O)cc1 | 9 | 8 | 19* | 4 | 10 | . | BSA probe FL=-11;TCR-CD3 conf=12
CN1c2ccccc2N(C)C1(C)c1cccc2ccccc12 | 4 | 47* | 5 | 6 | 10 | -2
S=C(NNC(=S)Nc1ccc(Cl)cc1)NNc1ccccc1 | 3 | 22 | -1 | 8 | 4 | .
CCN(CC)C(=O)C(=O)c1cccn1-c1cccc(Cl)c1C#N | -4 | -4 | -1 | -4 | 1 | .
c1ccc(-c2nc3cc4ccccc4cc3[nH]2)nc1 | 4 | 55* | -1 | 15 | 7 | 60*
COc1ccc(/C=C/C(=O)c2ccc(OC)cc2OC)cc1 | -5 | -17 | 5 | -2 | 6 | .
CCN(CC)c1ccc(/C=C2\C(=O)N(c3nnc(C)c(=O)[nH]3)N=C2C)cc1 | 1 | 62* | 16 | -13 | 5 | 79*
CC(=O)NC(c1ccccc1)c1cc([N+](=O)[O-])c2cccnc2c1O (stereo unspecified) | 9 | 53* | -5 | 5 | 22 | 69*
CC1=NN(c2ccccc2)C(=O)C1C=Nc1ccccc1O (stereo unspecified) | . | 7 | . | . | . | .
O=c1[nH]nnc2c1sc1nc(N3CCOCC3)c3c(c12)CCCC3 | -1 | -2 | 5 | -1 | 10 | .
Oc1ccccc1C=NNC(=S)Nc1ccc(F)cc1 | 10 | 45* | 12 | 6 | 9 | 46*
CCNC(=O)/C(C#N)=C/c1c(N2CCN(Cc3ccc4c(c3)OCO4)CC2)nc2c(C)cccn2c1=O | 0 | 11 | -4 | -1 | -8 | .
CC(C)(C)NC(=S)Nc1ccc(Nc2ccccc2)cc1 | 6 | 46* | 2 | 2 | 24 | 7

Assay outcomes from PubChem BioAssay.
